In ChEMBL document CHEMBL1124994, “New and versatile approaches to the synthesis of CPP-related competitive NMDA antagonists. Preliminary structure-activity relationships and pharmacological evaluation” (J Med Chem, 1990):

How the values were obtained:
[1] = molecular target: Glutamate NMDA receptor; experiment: Inhibition of N-methyl-D-aspartate glutamate receptor by using [3H]CPP as a radioligand from the rat cortical membranes.; assay type: cell membranes, Membrane
[2] = molecular target: T1, Glutamate NMDA receptor (Rattus norvegicus) (UniProt P35439+Q00959+Q00960+Q00961+Q62645+Q8VHN2+Q9R1M7); experiment: Binding affinity for glutamate-stimulated TCP binding site of N-methyl-D-aspartate glutamate receptor from rat brain by using [3H]-TCP as radioligand; ant = antagonist; conditions: filed as antagonist
How it was run: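 Crude synaptic membranes from rat whole brain minus cerebellum and brainstem, stored at -70 °C, treated with 0.01% Triton X-100 in 50 mM Tris-HCl pH 7.6 at 37 °C for 30 min, then washed. Incubated with 15 mg tissue and 1 nM [3H]TCP in 5 mM Tris-HCl pH 8.0 for 1 h at 25 °C. Filtered on PEI-treated filters, counted by scintillation. Nonspecific binding: 100 µM (+)-SKF 10047.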

[3] = molecular target: Glutamate NMDA receptor; experiment: Compound was tested for inhibition of N-methyl-D-aspartate glutamate receptor by using [3H]CPP as a radioligand from the rat cortical membranes; assay type: cell membranes, Membrane
[4] = molecular target: T1, Glutamate NMDA receptor (Rattus norvegicus); experiment: Binding affinity for glutamate-stimulated TCP binding site of N-methyl-D-aspartate glutamate receptor from rat brain by using [3H]TCP as radioligand; Antagonist; conditions: filed as antagonist
How it was run: (§1)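 Rat whole brain minus cerebellum and brain stem; crude synaptic membranes stored at -70 °C, then treated with 0.01% Triton X-100 in 50 mM Tris-HCl pH 7.6 for 30 min at 37 °C and washed three times. Incubation with 15 mg wet tissue and 1 nM [3H]TCP in 5 mM Tris-HCl pH 8.0, 1 h, 25 °C. Filtration through PEI-treated glass-fiber filters, scintillation counting. Nonspecific binding defined with 100 µM (+)-SKF 10047.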

[5] = molecular target: Glutamate NMDA receptor; experiment: Binding affinity was determined by the ability to displace [3H]-CPP from N-methyl-D-aspartate glutamate receptor of rat brain
How it was run: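 Radioligand displacement of [3H]CPP from rat cortical crude synaptic membranes.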

[6] = molecular target: Glutamate NMDA receptor; experiment: Compound was tested for inhibition of [3H]CPP binding from N-methyl-D-aspartate glutamate receptor in the rat cortical membranes.; assay type: cell membranes, Membrane
[7] = molecular target: T1, Glutamate NMDA receptor (Rattus norvegicus); conditions: filed as agonist
[8] = molecular target: T1, Glutamate NMDA receptor (Rattus norvegicus); experiment: Binding affinity for glutamate-stimulated TCP binding site of N-methyl-D-aspartate glutamate receptor from rat brain by using [3H]TCP as radioligand;Antagonist; conditions: filed as antagonist; how it was run: as §1
[9] = molecular target: T1, Glutamate NMDA receptor (Rattus norvegicus); experiment: Binding affinity for glutamate-stimulated TCP binding site of N-methyl-D-aspartate glutamate receptor from rat brain by using [3H]TCP as radioligand; Agonist; conditions: filed as agonist
How it was run: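 Rat whole brain minus cerebellum and brainstem, crude synaptic membranes stored at -70 °C; thawed, treated with 0.01% Triton X-100 in 50 mM Tris-HCl pH 7.6 at 37 °C for 30 min, washed ≥3 times. Test agents incubated with 15 mg tissue (wet weight) and [3H]TCP 1 nM in 5 mM Tris-HCl pH 8.0, 1 h, 25 °C. Filtration, scintillation counting; nonspecific binding with 100 μM (+)-SKF 10047.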

In the case of `O=C(O)C1CN(CCCP(=O)(O)O)CCN1CCCCC(c1ccccc1)c1ccccc1` (stereo not given), the IC50 [1] is reported as over 100 µM.
For `NC(CCCCCP(=O)(O)O)C(=O)O` (stereo not given) [AP-7], the IC50 [1] was 0.76 µM and the GSTCP activity [2] was “Antagonist”.
In the case of `O=C(O)C1CN(CP(=O)(O)O)CCN1` (stereo not given), the IC50 [3] is reported as 0.32 µM and the GSTCP activity [4] is reported as “Antagonist”.
Compound `O=C(O)C1CN(CCCP(=O)(O)O)CCN1CCCCc1ccccc1` (stereo not given) has an IC50 [1] of over 100 µM.
In the case of `O=C(O)C1CN(Cc2cccc(CP(=O)(O)O)c2)CCN1` (stereo not given), the IC50 [1] is reported as over 100 µM.
`O=C(O)CN1CCNC(C(=O)O)C1` (stereo not given) was tested, and the IC50 [1] was 16 µM and the GSTCP activity [4] was “Antagonist”.
For `O=C(O)C1CN(CCCCP(=O)(O)O)CCN1` (stereo not given), the IC50 [1] was 48 µM and the GSTCP activity [4] was “Antagonist”.
`O=C(O)C1CN(c2cccc(P(=O)(O)O)c2)CCN1` (stereo not given) was tested, and the IC50 [1] was 83 µM.
For `NC(CCCP(=O)(O)O)C(=O)O` (stereo not given), the IC50 [5] was 290 nM and the GSTCP activity [2] was “Antagonist”.
For `CN[C@H](CC(=O)O)C(=O)O` [N-METHYL-D-ASPARTIC ACID (NMDA)], the IC50 [6] was 4.55 µM and the GSTCP activity [7] was “Agonist”.
In the case of `O=C(O)C1CN(CCP(=O)(O)O)CCN1` (stereo not given), the IC50 [1] is reported as 9.8 µM and the GSTCP activity [4] is reported as “Antagonist”.
`O=C(O)C1CN(CCCP(=O)(O)O)CCN1CCC(c1ccccc1)c1ccccc1` (stereo not given) gave an IC50 [3] of over 100 µM.
`O=C(O)c1ccccc1C(=O)N1CCNC(C(=O)O)C1` (stereo not given) was tested, and the IC50 [1] was over 100 µM.
In the case of `O=C(O)CCCN1CCNC(C(=O)O)C1` (stereo not given), the IC50 [1] is reported as 0.85 µM and the GSTCP activity [8] is reported as “Antagonist”.
With `N[C@@H](CCC(=O)O)C(=O)O` the GSTCP activity [7] was “Agonist”.
`O=C(O)C1CN(CCCP(=O)(O)O)CCN1CCC=C(c1ccccc1)c1ccccc1` (stereo not given) gave an IC50 [1] of over 100 µM.
In the case of `O=C(O)C1CN(C(c2ccccc2)P(=O)(O)O)CCN1` (stereo not given), the IC50 [6] is reported as 13.3 µM, the IC50 [1] is reported as 5.8 µM and the GSTCP activity [4] is reported as “Antagonist”.
`O=C(O)C1CN(c2ccccc2P(=O)(O)O)CCN1` (stereo not given) showed an IC50 [3] of over 100 µM.
In the case of `O=C(O)[C@@H]1C[C@H](CP(=O)(O)O)CCN1` [SELFOTEL], the IC50 [1] is reported as 0.065 µM and the GSTCP activity [4] is reported as “Antagonist”.
For `O=C(O)C1CN(CCCP(=O)(O)O)CCN1` (stereo not given), the IC50 [1] was 0.079 µM and the GSTCP activity [9] was “Agonist”.
With `CP(=O)(O)CCCN1CCNC(C(=O)O)C1` (stereo not given) the IC50 [1] was 0.78 µM and the GSTCP activity [2] was “Antagonist”.
For `CN1CCN(CCCP(=O)(O)O)CC1C(=O)O` (stereo not given), the IC50 [1] was 47.7 µM.
